ChEMBL document CHEMBL3792370, “New pseudodimeric aurones as palm pocket inhibitors of Hepatitis C virus RNA-dependent RNA polymerase” (Eur J Med Chem, 2016)
The source made the active and inactive calls. The calls are words filed in the database; no cut-off is given here.

Columns and labels:
Hepatitis C virus = assay: Antiviral activity against HCV genotype 2a/2a J6/JFH1 model infected in Huh7.5 cells after 72 hrs by luciferase reporter gene assay; format: functional, organism-based, Hepacivirus hominis; settings: subtype 2a J6/JFH1, Huh7.5, 72 h
Summary of the method: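 Huh7.5 cells were seeded at 10 000 cells/well and infected 24 h later with J6/JFH1 HCVcc, then incubated overnight at 37°C. Cells were washed and given increasing compound concentrations in medium with 1% DMSO for 72 h at 37°C. After a PBS wash, cells were lysed in Renilla lysis buffer and luciferase activity was read for 10 s.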

[1] = Inhibition of HCV J4 genotype 1b recombinant His-tagged NS5B truncated at 21 C-terminal expressed in Escherichia coli C41 (DE3) assessed as synthesis of […]; design: species or system Hepatitis C virus isolate HC-J4
HEK293 = assay: Cytotoxicity against HEK293 cells at 50 uM after 72 hrs by MTT assay; settings: human, hek293, 72 h
[2] = test system: Hepatitis C virus isolate HC-J4; assay: Inhibition of HCV J4 genotype 1b recombinant His-tagged NS5B truncated at 21 C-terminal H95Q mutant expressed in Escherichia coli C41 (DE3) assessed as synthesis of […]
[3] = Inhibition of HCV J4 genotype 1b recombinant His-tagged NS5B truncated at 21 C-terminal P495L mutant expressed in Escherichia coli C41 (DE3) assessed as synthesis of […]; design: species or system Hepatitis C virus isolate HC-J4

SMILES	EC50 (Hepatitis C virus) [µM]	IC50 [1] [µM]	Activity (HEK293)	Activity [2]	IC50 [3] [µM]
COc1c(-c2ccc3cc(NS(C)(=O)=O)ccc3c2)cc(-n2ccc(=O)[nH]c2=O)cc1C(C)(C)C [DASABUVIR]	9.1	0.6			
O=C1/C(=C/c2ccc(-c3ccccc3/C=C3\Oc4cc(O)cc(O)c4C3=O)cc2)Oc2cc(O)cc(O)c21		6			
O=C1/C(=C/c2ccc(OCC(COc3ccc(/C=C4\Oc5cc(O)cc(O)c5C4=O)cc3)C3CCCCC3)cc2)Oc2cc(O)cc(O)c21 (stereo unspecified)	42	2			
O=C1/C(=C/c2cccc(/C=C3\Oc4cc(O)cc(O)c4C3=O)c2)Oc2cc(O)cc(O)c21		3.6			
O=C1/C(=C/c2ccc(OCC(COc3ccc(/C=C4\Oc5cc(O)cc(O)c5C4=O)cc3)CC3CCCCC3)cc2)Oc2cc(O)cc(O)c21 (stereo unspecified)	90	1.8			
O=C1/C(=C/c2ccc(-c3cccc(/C=C4\Oc5cc(O)cc(O)c5C4=O)c3)cc2)Oc2cc(O)cc(O)c21		3.1			
COc1cc(OC)c2c(c1)O/C(=C\c1cccc(/C=C3\Oc4cc(OC)cc(OC)c4C3=O)c1)C2=O			Non-toxic		
CC(C)CC(COc1ccc(/C=C2\Oc3cc(O)cc(O)c3C2=O)cc1)COc1ccc(/C=C2\Oc3cc(O)cc(O)c3C2=O)cc1	76	1.9			
O=C1/C(=C/c2ccc(/C=C3\Oc4cc(O)cc(O)c4C3=O)cc2)Oc2cc(O)cc(O)c21	202	1.3	Non-toxic	inactive	1.5
O=C1/C(=C/c2ccc(OCC(COc3ccc(/C=C4\Oc5cc(O)cc(O)c5C4=O)cc3)C3CCCC3)cc2)Oc2cc(O)cc(O)c21 (stereo unspecified)		1.9			
CC(C)CC(COc1ccc(/C=C2\Oc3ccccc3C2=O)cc1)COc1ccc(/C=C2\Oc3ccccc3C2=O)cc1	> 400				
O=C1/C(=C/c2ccc(OCCCOc3ccc(/C=C4\Oc5cc(O)cc(O)c5C4=O)cc3)cc2)Oc2cc(O)cc(O)c21	214	1.5			
